In brackets after ≈: the same amount, converted by molar mass. Activity calls are given as the source filed them. The rule behind the calls is not given here.
Key:
[1] = biological target: T1, Bifunctional epoxide hydrolase 2 (Mus musculus, UniProt P34914); assay: Inhibition of recombinant mouse soluble epoxide hydrolase using CMNPC as substrate preincubated for 5 mins followed by substrate addition and measured at 30 secs interval for 10 mins by fluorescence assay
T1 sequence (P34914 whole entry): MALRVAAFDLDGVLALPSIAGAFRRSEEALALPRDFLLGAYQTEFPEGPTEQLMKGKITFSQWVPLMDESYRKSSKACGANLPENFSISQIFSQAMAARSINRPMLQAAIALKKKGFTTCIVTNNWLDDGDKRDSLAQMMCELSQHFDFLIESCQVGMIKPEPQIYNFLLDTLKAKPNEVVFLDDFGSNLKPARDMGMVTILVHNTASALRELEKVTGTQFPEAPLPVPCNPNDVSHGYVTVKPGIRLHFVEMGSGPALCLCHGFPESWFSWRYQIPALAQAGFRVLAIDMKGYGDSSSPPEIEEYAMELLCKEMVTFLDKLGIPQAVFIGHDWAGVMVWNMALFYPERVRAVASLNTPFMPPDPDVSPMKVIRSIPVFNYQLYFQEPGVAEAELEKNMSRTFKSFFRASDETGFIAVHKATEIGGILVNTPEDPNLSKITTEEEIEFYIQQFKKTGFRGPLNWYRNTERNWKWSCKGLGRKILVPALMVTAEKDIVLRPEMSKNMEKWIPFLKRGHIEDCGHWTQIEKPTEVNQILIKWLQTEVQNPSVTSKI
Procedure, shortened: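 Purified recombinant enzyme was preincubated with inhibitor (0.4–100,000 nM final) for 5 min at 30 °C in 100 mM sodium phosphate, pH 7.4, with 0.1 mg/mL BSA and 1% DMSO. CMNPC was added at 5 μM final. 6-Methoxynaphthaldehyde fluorescence (ex 330/em 465 nm) was read every 30 s for 10 min. IC50 values are averages of three replicates.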

[2] = biological target: T2, Bifunctional epoxide hydrolase 2 (Homo sapiens, UniProt P34913); assay: Inhibition of recombinant human soluble epoxide hydrolase using CMNPC as substrate preincubated for 5 mins followed by substrate addition and measured at 30 secs interval for 10 mins by fluorescence assay
T2 sequence (P34913 whole entry): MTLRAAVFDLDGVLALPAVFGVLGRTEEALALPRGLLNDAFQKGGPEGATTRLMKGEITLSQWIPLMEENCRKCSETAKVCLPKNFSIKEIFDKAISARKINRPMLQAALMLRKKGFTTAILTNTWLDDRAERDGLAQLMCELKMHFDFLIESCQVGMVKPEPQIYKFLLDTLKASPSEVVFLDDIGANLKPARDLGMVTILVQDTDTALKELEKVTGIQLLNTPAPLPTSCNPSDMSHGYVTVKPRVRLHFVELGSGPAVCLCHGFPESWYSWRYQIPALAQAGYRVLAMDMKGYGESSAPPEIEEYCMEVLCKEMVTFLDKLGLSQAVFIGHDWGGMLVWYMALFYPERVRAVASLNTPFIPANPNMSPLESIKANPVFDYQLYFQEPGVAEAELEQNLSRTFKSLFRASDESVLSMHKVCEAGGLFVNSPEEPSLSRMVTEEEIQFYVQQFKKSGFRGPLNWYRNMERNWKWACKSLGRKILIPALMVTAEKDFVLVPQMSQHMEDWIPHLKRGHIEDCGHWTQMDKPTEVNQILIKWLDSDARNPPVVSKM

physchem = conditions: 1% DMSO/99% PBS buffer solution
[3] = biological target: T3, Polyunsaturated fatty acid 5-lipoxygenase (Homo sapiens) (UniProt P09917); assay: Inhibition of recombinant human full-length LOX5 (1 to 674 residues) expressed in insect cells using arachidonic acid as substrate preincubated for 10 mins followed by substrate addition measured after 20 mins by H2DCFDA probe based fluorescence assay; conditions: time 30.0 min
T3 sequence (whole entry): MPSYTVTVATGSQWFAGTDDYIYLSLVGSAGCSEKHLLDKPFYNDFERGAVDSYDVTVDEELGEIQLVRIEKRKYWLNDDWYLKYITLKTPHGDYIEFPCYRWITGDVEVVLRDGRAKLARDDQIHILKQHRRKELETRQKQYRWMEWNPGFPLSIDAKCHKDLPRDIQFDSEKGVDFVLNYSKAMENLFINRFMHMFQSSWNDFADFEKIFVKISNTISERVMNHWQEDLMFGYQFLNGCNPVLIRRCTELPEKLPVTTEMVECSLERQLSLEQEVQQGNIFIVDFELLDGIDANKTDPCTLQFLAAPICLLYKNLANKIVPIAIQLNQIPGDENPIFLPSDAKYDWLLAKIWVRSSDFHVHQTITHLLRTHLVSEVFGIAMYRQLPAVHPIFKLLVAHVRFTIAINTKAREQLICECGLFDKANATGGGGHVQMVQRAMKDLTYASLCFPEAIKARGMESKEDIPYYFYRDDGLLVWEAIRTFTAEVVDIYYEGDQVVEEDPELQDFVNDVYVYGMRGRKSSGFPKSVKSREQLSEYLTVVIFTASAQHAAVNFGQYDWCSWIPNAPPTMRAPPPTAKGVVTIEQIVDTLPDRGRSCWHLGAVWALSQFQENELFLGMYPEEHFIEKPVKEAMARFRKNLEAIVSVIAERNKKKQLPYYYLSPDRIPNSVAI

[4] = Stability in human liver microsomes assessed as parent compound remaining measured after 60 mins in presence of NADPH by LC-MS/MS analysis; assay type: ADME, Microsome; conditions: read-out: Stabilty
Procedure, shortened: (§1)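 Compound is incubated at 37 °C with human, mouse or rat liver microsomes in 50 mM phosphate buffer pH 7.4. […] Samples at 0–60 min are quenched into acetonitrile; percent parent remaining at 60 min is reported. Testosterone is the positive control.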

[5] = biological target: T4, Prostaglandin G/H synthase 2 (Homo sapiens) (UniProt P35354); assay: Inhibition of recombinant human COX2 using arachidonic acid as substrate measured after 5 mins by fluorescence assay
T4 sequence (whole entry): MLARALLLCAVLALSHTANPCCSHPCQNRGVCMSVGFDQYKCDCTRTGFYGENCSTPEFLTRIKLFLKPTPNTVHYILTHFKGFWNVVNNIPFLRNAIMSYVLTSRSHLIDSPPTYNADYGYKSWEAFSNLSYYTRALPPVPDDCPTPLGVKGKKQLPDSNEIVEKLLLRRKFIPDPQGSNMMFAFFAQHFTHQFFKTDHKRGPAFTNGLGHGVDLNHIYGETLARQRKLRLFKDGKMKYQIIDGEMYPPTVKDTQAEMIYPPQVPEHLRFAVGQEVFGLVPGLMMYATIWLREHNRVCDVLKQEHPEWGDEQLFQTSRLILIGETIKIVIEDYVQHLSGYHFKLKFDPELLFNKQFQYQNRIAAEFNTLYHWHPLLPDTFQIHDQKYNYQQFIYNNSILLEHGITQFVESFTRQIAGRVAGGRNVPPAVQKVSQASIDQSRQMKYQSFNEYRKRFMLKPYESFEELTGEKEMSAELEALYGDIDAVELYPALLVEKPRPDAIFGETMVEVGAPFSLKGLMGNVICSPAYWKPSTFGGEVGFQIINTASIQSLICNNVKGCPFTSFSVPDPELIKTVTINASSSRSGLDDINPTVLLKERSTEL

[6] = Cytotoxicity against human PBMC assessed as reduction in cell viability measured after 72 hrs by ATPlite assay; conditions: read-out: LC50 (the source's name)
[7] = Stability in rat liver microsomes assessed as parent compound remaining measured after 60 mins in presence of NADPH by LC-MS/MS analysis; assay type: ADME, Microsome; conditions: read-out: Stabilty; procedure, shortened: as §1
[8] = Stability in mouse liver microsomes assessed as parent compound remaining measured after 60 mins in presence of NADPH by LC-MS/MS analysis; assay type: ADME, Microsome; conditions: read-out: Stabilty; procedure, shortened: as §1
THLE-2 = assay: Cytotoxicity against human THLE-2 cells assessed as reduction in cell viability measured after 72 hrs by ATPlite assay; assay type: cell-based; conditions: thle-2, 72 h, read-out: LC50 (the source's name)
Procedure, shortened: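 THLE-2 cells were grown in BEGM with 0.7 μg/mL phosphoethanolamine, 0.5 ng/mL EGF and 10% FBS, plated at 10,000 cells/well and left to adhere for 24 h. Cells were exposed to 0–100 μM final (1% DMSO) for 72 h at 37 °C, 5% CO2.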

[9] = Apparent permeability across basolateral to apical side in human Caco-2 cells at 10 uM measured after 2 hrs by LC-MS/MS analysis; conditions: caco-2, 2 h
[10] = Apparent permeability across apical to basolateral side in human Caco-2 cells at 10 uM measured after 2 hrs by LC-MS/MS analysis; conditions: caco-2, 2 h
[11] = Efflux ratio of apparent permeability across basolateral to apical side over apical to basolateral side in human Caco-2 cells at 10 uM measured after 2 hrs by LC-MS/MS analysis

| SMILES | IC50 [1] [nM] | IC50 [2] [nM] | further results |
| --- | --- | --- | --- |
| O=C(Nc1ccon1)NC12CC3CC(CC(C3)O1)C2 | 3850 | 911 |  |
| O=C(NC1CCN(C(=O)C2CC2)CC1)NC12CC3CC(CC(C3)O1)C2 | 130 | 213 |  |
| O=C(NC1CCN(C(=O)c2cccnc2)CC1)NC12CC3CC(CC(C3)O1)C2 | 291 | 159 |  |
| O=C(NC1CCN(C(=O)c2ccccc2F)CC1)NC12CC3CC(CC(C3)O1)C2 | 75.9 |  | solubility kinetic at 2 h (physchem): > 100 µM; inhibition [3]: inactive; remaining at 1 h [4]: 30.2%; inhibition [5]: inactive; CC50 [6]: > 20 µM; remaining at 1 h [7]: 19.3%; remaining at 1 h [8]: 39.5%; CC50 (THLE-2): > 100 µM |
| O=C(Nc1ccc(F)c(F)c1F)NC12CC3CC(CC(C3)O1)C2 | 553 |  | solubility kinetic at 2 h (physchem): 27 µM (≈ 8.81 µg/mL); Papp [9]: 151 nm/s; Papp [10]: 168 nm/s |
| O=C(NC12CC3CC(CC(C3)O1)C2)N[C@H]1CC[C@H](Oc2ccc(C(=O)O)cc2)CC1 |  | 9 | solubility kinetic at 2 h (physchem): > 100 µM; efflux ratio at 2 h, 10 µM [11]: 55.4; Papp [9]: 75.5 nm/s; Papp [10]: 1.4 nm/s |
| CC(=O)c1ccc(N2CCC(NC(=O)NC34CC5CC(CC(C5)O3)C4)CC2)cc1 | 107 |  | solubility kinetic at 2 h (physchem): 81.5 µM (≈ 32.4 µg/mL); remaining at 1 h [4]: 40%; remaining at 1 h [7]: 84%; remaining at 1 h [8]: 73%; CC50 (THLE-2): > 100 µM |
| O=C(Nc1ncncn1)NC12CC3CC(CC(C3)O1)C2 |  | 1450 |  |
| O=C(NC1CCN(Cc2ccccc2)CC1)NC12CC3CC(CC(C3)O1)C2 |  | 1090 |  |
| O=C(Nc1ccc(F)c(F)c1F)NC12CC3CC(CC(C3)C1)C2 |  |  | solubility kinetic at 2 h (physchem): 16 µM (≈ 5.19 µg/mL); Papp [9]: 4.6 nm/s; Papp [10]: 6.7 nm/s |
| O=C(Nc1cc(Cl)cc(OC(F)(F)F)c1)NC12CC3CC(CC(C3)O1)C2 | 1860 | 52.6 |  |
| CCC(=O)N1CCC(NC(=O)NC23CC4CC(CC(C4)O2)C3)CC1 | 234 | 356 | inhibition [3]: inactive; inhibition [5]: inactive |
| O=C(NC1CCN(C(=O)C2CCOCC2)CC1)NC12CC3CC(CC(C3)O1)C2 | 512 | 491 |  |
| O=C(Nc1cccc(S(F)(F)(F)(F)F)c1)NC12CC3CC(CC(C3)O1)C2 | 723 | 35.9 |  |
| CNc1nc(C)nc(N2CCC(NC(=O)NC34CC5CC(CC(C5)O3)C4)CC2)n1 | 365 | 496 |  |
| O=C(Nc1nc2ccccc2s1)NC12CC3CC(CC(C3)O1)C2 | 14700 | 782 |  |
| O=C(Nc1ccc(Cl)c(C(F)(F)F)c1)NC12CC3CC(CC(C3)O1)C2 | 344 | 19.7 |  |
| CS(=O)(=O)N1CCC(NC(=O)NC23CC4CC(CC(C4)O2)C3)CC1 | 174 | 247 |  |
